According to ChEMBL document CHEMBL1240480, “Design, synthesis and biological evaluation of L-dopa amide derivatives as potential prodrugs for the treatment of Parkinson's disease” (Eur J Med Chem, 2010):
Values belong to the compound of their own block, whether it stands above or below them.

Legend:
[1] = tested on: Rattus norvegicus; test: Cmax in Wistar rat at 42.5 mg/kg, po assessed as L-dopa level; format: ADME, organism-based; set-up: dose 42.5 mg/kg, route oral; details: in vivo
Procedure, shortened: (§1)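 Naïve male Wistar rats (250–500 g), fasted overnight, dosed orally in 0.9% saline with benserazide (10 mg/kg) at dose equivalent to 12.5 mg/kg L-dopa. Heparinised tail-vein blood at various times; plasma extracted with 20% TFA in 10 mM metabisulphite with warfarin internal standard; L-dopa quantified by LC-MS/MS (positive ESI) against plasma standard curve 0.39–50 µM.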

[2] = tested on: Rattus norvegicus; test: Apparent half life in Wistar rat at 42.5 mg/kg, po assessed as L-dopa level; format: ADME, organism-based; set-up: dose 42.5 mg/kg, route oral; details: in vivo; procedure, shortened: as §1
[3] = tested on: Rattus norvegicus; test: AUC (0 to 4 hrs) in Wistar rat at 42.5 mg/kg, po assessed as L-dopa level; format: ADME, organism-based, Plasma; set-up: time < 4 hr, dose 42.5 mg/kg, route oral; details: in vivo
Procedure, shortened: (§2)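 Naïve male Wistar rats (250–500 g), fasted overnight, dosed with compound in 0.9% saline together with benserazide (10 mg/kg), at a dose molar-equivalent to 12.5 mg/kg L-dopa. Heparinised tail-vein blood was sampled at intervals and the plasma stored at −80 °C. L-dopa was extracted with 20% TFA/10 mM metabisulphite plus warfarin internal standard and quantified by LC-MS/MS (positive ESI) against plasma standard curves.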

[4] = tested on: Rattus norvegicus; test: Antiparkinsonian activity in 6-hydroxydopamine lesioned Wistar rat assessed as number of rotation per 10 mins at 21.81 mg/kg, po; format: functional
[5] = tested on: Rattus norvegicus; test: Antiparkinsonian activity in 6-hydroxydopamine lesioned Wistar rat assessed as area under curve measured as number of rotation per 10 mins at 21.81 mg/kg, po; format: functional
Procedure, shortened: (§3)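 Male Wistar rats were given desipramine (25 mg/kg ip) and then a unilateral 6-OHDA injection (8 µg free base) into the left medial forebrain bundle. Lesions were confirmed ≥2 weeks later by apomorphine (0.5 mg/kg sc), accepting rats with >6 turns/min. Rats (n=4–8) received benserazide 10 mg/kg and 30 min basal recording, then drug at 63.4 µmol/kg ip or po in saline. Contraversive rotations were counted per 10 min over 240 min. AUC was calculated and expressed as % of the L-dopa effect.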

[6] = tested on: Rattus norvegicus; test: Antiparkinsonian activity in 6-hydroxydopamine lesioned Wistar rat assessed as duration of rotation per 10 mins at 21.81 mg/kg, po; format: functional
Procedure, shortened: (§4)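 The 6-OHDA-lesioned male Wistar rats were apomorphine-screened (>6 turns/min) and given benserazide 10 mg/kg, then a saline-vehicle dose of 63.4 µmol/kg ip or po (n=4–8). Rotations were counted per 10 min for 4 h. Duration of activity was the time turning >10 turns per 10 min, expressed as % of the L-dopa effect.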

[7] = tested on: Rattus norvegicus; test: Antiparkinsonian activity in 6-hydroxydopamine lesioned Wistar rat assessed as number of rotation per 10 mins at 20.1 mg/kg, ip; format: functional; details: route intraperitoneal
Procedure, shortened: (§5)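 Rotometer assay in unilaterally 6-OHDA-lesioned male Wistar rats (apomorphine-confirmed, >6 turns/min). Benserazide 10 mg/kg was given, followed by compound at 63.4 µmol/kg ip or po in saline (n=4–8 per treatment). Rotations were recorded per 10 min for 240 min. Peak (maximum) rotations per 10 min were taken and expressed relative to L-dopa.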

[8] = tested on: Rattus norvegicus; test: Antiparkinsonian activity in 6-hydroxydopamine lesioned Wistar rat assessed as number of rotation per 10 mins at 20.1 mg/kg, po; format: functional; procedure, shortened: as §5
[9] = tested on: Rattus norvegicus; test: Antiparkinsonian activity in 6-hydroxydopamine lesioned Wistar rat assessed as area under curve measured as number of rotation per 10 mins at 20.1 mg/kg, po; format: functional; procedure, shortened: as §3
[10] = tested on: Rattus norvegicus; test: Antiparkinsonian activity in 6-hydroxydopamine lesioned Wistar rat assessed as area under curve measured as number of rotation per 10 mins at 20.1 mg/kg, ip; format: functional; details: route intraperitoneal; procedure, shortened: as §3
[11] = tested on: Rattus norvegicus; test: Antiparkinsonian activity in 6-hydroxydopamine lesioned Wistar rat assessed as duration of rotation per 10 mins at 20.1 mg/kg, po; format: functional; procedure, shortened: as §4
[12] = tested on: Rattus norvegicus; test: Antiparkinsonian activity in 6-hydroxydopamine lesioned Wistar rat assessed as duration of rotation per 10 mins at 20.1 mg/kg, ip; format: functional; details: route intraperitoneal; procedure, shortened: as §4
[13] = tested on: Rattus norvegicus; test: Cmax in Wistar rat at 20.1 mg/kg, po assessed as L-dopa level; format: ADME, organism-based; set-up: dose 20.1 mg/kg, route oral; details: in vivo; procedure, shortened: as §1
[14] = tested on: Rattus norvegicus; test: Apparent half life in Wistar rat at 20.1 mg/kg, po assessed as L-dopa level; format: ADME, organism-based; set-up: dose 20.1 mg/kg, route oral; details: in vivo; procedure, shortened: as §1
[15] = tested on: Rattus norvegicus; test: AUC (0 to 4 hrs) in Wistar rat at 20.1 mg/kg, po assessed as L-dopa level; format: ADME, organism-based, Plasma; set-up: time < 4 hr, dose 20.1 mg/kg, route oral; details: in vivo; procedure, shortened: as §2
[16] = tested on: Rattus norvegicus; test: Antiparkinsonian activity in 6-hydroxydopamine lesioned Wistar rat assessed as number of rotation per 10 mins at 22.75 mg/kg, po; format: functional
[17] = tested on: Rattus norvegicus; test: Antiparkinsonian activity in 6-hydroxydopamine lesioned Wistar rat assessed as area under curve measured as number of rotation per 10 mins at 22.75 mg/kg, po; format: functional; procedure, shortened: as §3
[18] = tested on: Rattus norvegicus; test: Antiparkinsonian activity in 6-hydroxydopamine lesioned Wistar rat assessed as duration of rotation per 10 mins at 22.75 mg/kg, po; format: functional; procedure, shortened: as §4
[19] = tested on: Rattus norvegicus; test: Cmax in Wistar rat at 25.4 mg/kg, po assessed as L-dopa level; format: ADME, organism-based; set-up: dose 25.4 mg/kg, route oral; details: in vivo; procedure, shortened: as §1
[20] = tested on: Rattus norvegicus; test: Apparent half life in Wistar rat at 25.4 mg/kg, po assessed as L-dopa level; format: ADME, organism-based; set-up: dose 25.4 mg/kg, route oral; details: in vivo; procedure, shortened: as §1
[21] = tested on: Rattus norvegicus; test: AUC (0 to 4 hrs) in Wistar rat at 25.4 mg/kg, po assessed as L-dopa level; format: ADME, organism-based, Plasma; set-up: time < 4 hr, dose 25.4 mg/kg, route oral; details: in vivo; procedure, shortened: as §2
[22] = tested on: Rattus norvegicus; test: Antiparkinsonian activity in 6-hydroxydopamine lesioned Wistar rat assessed as number of rotation per 10 mins at 21.86 mg/kg, po; format: functional
[23] = tested on: Rattus norvegicus; test: Antiparkinsonian activity in 6-hydroxydopamine lesioned Wistar rat assessed as area under curve measured as number of rotation per 10 mins at 21.86 mg/kg, po; format: functional; procedure, shortened: as §3
[24] = tested on: Rattus norvegicus; test: Antiparkinsonian activity in 6-hydroxydopamine lesioned Wistar rat assessed as duration of rotation per 10 mins at 21.86 mg/kg, po; format: functional; procedure, shortened: as §4

Cmax [1]: 415 ng/mL
t1/2 [2]: 0.85 h
AUC [3]: 44 µg·min/mL
SMILES: CC(C)(C)C(=O)Oc1ccc(C[C@H](N)C(N)=O)cc1OC(=O)C(C)(C)C.Cl

SMILES: CC(=O)Oc1ccc(C[C@H](N)C(=O)N(C)C)cc1OC(C)=O.Cl
Activity [4]: 1
Activity [5]: 26
Time [6]: 0 min

Cmax [13]: 1746 ng/mL
t1/2 [14]: 1.62 h
AUC [15]: 245 µg·min/mL
SMILES: CC(=O)Oc1ccc(C[C@H](N)C(N)=O)cc1OC(C)=O.Cl
Activity [7]: 69
Activity [8]: 107
Activity [9]: 1085
Activity [10]: 838
Time [11]: 147 min
Time [12]: 140 min

SMILES: CC(=O)Oc1ccc(C[C@H](N)C(=O)NC(C)C)cc1OC(C)=O.Cl
Activity [16]: 2
Activity [17]: 26
Time [18]: 0 min

Cmax [19]: 860 ng/mL
t1/2 [20]: 1.3 h
AUC [21]: 98 µg·min/mL
SMILES: CC(C)CC(=O)Oc1ccc(C[C@H](N)C(N)=O)cc1OC(=O)CC(C)C.Cl

SMILES: CCNC(=O)[C@@H](N)Cc1ccc(OC(C)=O)c(OC(C)=O)c1.Cl
Activity [22]: 6
Activity [23]: 20
Time [24]: 3 min
